Experimental data from ChEMBL document CHEMBL1121964, “Potential neuroleptic agents. 2,6-Dialkoxybenzamide derivatives with potent dopamine receptor blocking activities” (J Med Chem, 1982).

How the values were obtained:
Rattus norvegicus [1] = experiment: The dosage at which 50% of the animals were cataleptic was measured after (ip) administration in male Sprague-Dawley rats; assay type: functional
Outline: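 Eight rats per dose level were tested. Both forelimbs were placed on a 7-cm-high horizontal bar, and failure to step off within 60 s counted as cataleptic. Testing was done 1, 2, 4, 8 and 24 h post-dose. ED50 with 95% confidence interval came from probit analysis of each compound's peak cataleptic effect.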

Rattus norvegicus [2] = experiment: In vivo blocking of apomorphine induced stereotypies following 1 mg/kg i.p. in rats after 60 min.; assay type: functional; details: ip, 1 h, route intraperitoneal
Outline: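 Male Sprague-Dawley rats (250-300 g) received test compound ip in saline or water 60 min before sc apomorphine 1 mg/kg given into the neck. Stereotypy strength was scored at 5, 20, 40 and 60 min. It was derived by Theil's method with Sen's correction for ties, with a 90% confidence interval.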

Rattus norvegicus [3] = experiment: In vivo blocking of apomorphine induced hyperactivity following 1 mg/kg i.p. in rats after 60 min.; assay type: functional; details: ip, 1 h, route intraperitoneal
Outline: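 Male Sprague-Dawley rats (250-300 g) were dosed ip with test compound in saline or water 60 min before apomorphine 1 mg/kg sc into the neck. Behavior was scored at 5, 20, 40 and 60 min. It was calculated by Theil's method with Sen's tie correction, with a 90% confidence interval.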

[4] = The acute toxicity was assessed after (ip) administration in male Sprague-Dawley rats; assay type: organism-based; details: rat, in vivo

Compound	ED50 (Rattus norvegicus [1]) [µmol/kg]	ED50 (Rattus norvegicus [2]) [µmol/kg]	ED50 (Rattus norvegicus [3]) [µmol/kg]	LD50 [4] [µmol/kg]
CCOc1ccc(Cl)c(OCC)c1C(=O)NCC1CCCN1CC (stereo not drawn)	31	7.2	2.8	–
CCOc1cccc(OCC)c1C(=O)NCC1CCCN1CC (stereo not drawn)	–	> 40	23.4	–
CCN1CCCC1CNC(=O)c1cc(S(N)(=O)=O)ccc1OC (stereo not drawn) [SULPIRIDE]	161	212	65.6	–
CCOc1ccc(Br)c(OCC)c1C(=O)NCC1CCCN1CC (stereo not drawn)	15.7	4.7	1.1	–
CCN(CC1CCCN1CC)C(=O)c1c(OC)c(Br)cc(Br)c1OC (stereo not drawn)	–	> 80	> 80	–
CCN1CCCC1CNC(=O)c1c(OC(C)C)cccc1OC(C)C.Cl (stereo not drawn)	–	> 80	> 80	~160
CCN1CCCC1CNC(=O)c1c(OC)c(Br)cc(Br)c1OC.Cl (stereo not drawn)	8.2	4.6	1.15	177
CCN1CCCC1CNC(=O)c1c(OC)c(Cl)cc(Br)c1OC (stereo not drawn)	5	7.3	3.9	206
CCN1CCC[C@@H]1CNC(=O)c1c(OC)ccc(Br)c1OC	–	> 196	120	–
COc1ccc(Br)c(OC)c1C(=O)NCC1CCCN1 (stereo not drawn)	–	100	47	–
O=C(CCCN1CCC(O)(c2ccc(Cl)cc2)CC1)c1ccc(F)cc1 [HALOPERIDOL]	0.67	0.27	0.29	–
CCN1CCC[C@H]1CNC(=O)c1c(OC)ccc(Br)c1OC.Cl	24.5	–	–	794
CCOc1ccc(Br)c(OCC)c1C(=O)NC[C@@H]1CCCN1CC.Cl	8.9	1.9	0.47	206
CCN1CCCC1CNC(=O)c1c(Cl)cccc1Cl (stereo not drawn)	–	> 80	> 80	–
CCN1CCCC1CNC(=O)c1c(OC)ccc(Cl)c1OC (stereo not drawn)	–	42.7	30.8	–
CCN1CCC[C@@H]1CNC(=O)c1c(OC)c(Br)cc(Br)c1OC	–	> 82	13.1	159
CCN1CCC[C@H]1CNC(=O)c1c(OC)ccc(Cl)c1OC.Cl	–	11.7	5.6	~826
CCN1CCCC1CNC(=O)c1c(OC)c(Cl)cc(Cl)c1OC (stereo not drawn)	16.8	5.4	3.1	224
CCN1CCCC1CNC(=O)c1c(OC)ccc(Br)c1OC.Cl (stereo not drawn)	47	21.3	12.8	817
CCN1CCC[C@H]1CNC(=O)c1c(OC)c(Br)cc(Br)c1OC	5.3	2.1	0.44	–
